The results in this text go back to ChEMBL document CHEMBL3286301, “Solving time-dependent CYP3A4 inhibition for a series of indole-phenylacetic acid dual antagonists of the PGD(2) receptors CRTH2 and DP” (Bioorg Med Chem Lett, 2014).

One may read the IC50 as the concentration that gives 50% inhibition.

The target in one data set is CYP3A4 (Homo sapiens, UniProt P08684). As to the kind of experiment: Time dependent inhibition of human liver microsome CYP3A4 activity assessed as percentage remaining activity by measuring 6-beta-OH-testosterone formation at 15 uM for 15 mins using 200 uM testosterone as a substrate by LC/MS/MS analysis. To be noted: liver microsomes, probe testosterone, read-out: Activity. The format is ADME. In a few lines:
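Pooled human liver microsomes (1.0 mg/mL) in 100 mM potassium phosphate, pH 7.4, preincubated with compound (15 µM) and 1 mM NADPH for 15 min. Then diluted 1:10 into a secondary incubation with 200 µM testosterone (saturating) plus 1 mM NADPH for 20 min. Stopped with acetonitrile containing deuterated internal standard. 6β-OH-testosterone measured by LC/MS/MS; % remaining activity reported. Average of at least two experiments.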

In data set [1] the target is T1, Prostaglandin D2 receptor 2 (Homo sapiens, UniProt Q9Y5Y4).
T1 sequence (Q9Y5Y4 whole entry): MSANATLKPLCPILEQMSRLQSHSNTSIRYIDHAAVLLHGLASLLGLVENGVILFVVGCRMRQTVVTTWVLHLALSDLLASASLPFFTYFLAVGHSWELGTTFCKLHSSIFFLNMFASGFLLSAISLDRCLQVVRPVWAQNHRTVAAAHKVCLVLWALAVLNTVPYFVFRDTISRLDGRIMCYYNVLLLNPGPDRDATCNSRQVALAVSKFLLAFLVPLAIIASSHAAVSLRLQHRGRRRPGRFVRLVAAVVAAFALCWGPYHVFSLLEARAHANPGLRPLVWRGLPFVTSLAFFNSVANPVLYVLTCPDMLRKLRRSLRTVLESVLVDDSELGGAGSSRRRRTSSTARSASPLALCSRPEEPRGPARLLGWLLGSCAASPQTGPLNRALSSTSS
As to the kind of experiment: Displacement of [3H]-PGD2 from human CRTH2 expressed in HEK293 cells in buffer solution with 0.5% bovine serum albumin by scintillation counting. The format is cell-based. In a few lines: (§1)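 Radioligand binding: displacement of ³H-PGD2 from receptor expressed on HEK 293 cells. Run either in buffer with 0.5% bovine serum albumin or in 50% human plasma. IC50 values are the average of at least two experiments.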
In general terms: Loss of bound radioactivity is the signal in a displacement assay; it reports binding, not function.

In data set [2] the target is T1, Prostaglandin D2 receptor 2. As to the kind of experiment: Displacement of [3H]-PGD2 from human CRTH2 expressed in HEK293 cells in presence of 50% human plasma by scintillation counting. The class given is cell-based. In a few lines:
as §1

In data set [3] the target is T2, Prostaglandin D2 receptor (Homo sapiens, UniProt Q13258).
T2 sequence (Q13258 whole entry): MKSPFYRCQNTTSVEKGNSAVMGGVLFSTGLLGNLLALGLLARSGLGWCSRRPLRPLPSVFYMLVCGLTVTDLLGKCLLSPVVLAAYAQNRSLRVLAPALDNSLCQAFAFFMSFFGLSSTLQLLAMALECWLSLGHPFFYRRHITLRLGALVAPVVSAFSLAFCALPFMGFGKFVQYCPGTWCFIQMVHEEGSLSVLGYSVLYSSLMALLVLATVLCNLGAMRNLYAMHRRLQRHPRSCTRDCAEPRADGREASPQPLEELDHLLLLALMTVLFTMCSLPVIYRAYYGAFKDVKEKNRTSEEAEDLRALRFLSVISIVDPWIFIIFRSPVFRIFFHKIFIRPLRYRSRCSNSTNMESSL
Description: Displacement of [3H]-PGD2 from human DP receptor expressed in HEK293 cells in buffer solution with 0.5% bovine serum albumin by scintillation counting. The class given is cell-based. The procedure, abridged: as §1

Data set [4] concerns the target T2, Prostaglandin D2 receptor. Description: Displacement of [3H]-PGD2 from human DP receptor expressed in HEK293 cells in presence of 50% human plasma by scintillation counting. The class given is cell-based. The procedure, abridged: as §1

CYP3A4, sequence (P08684 whole entry): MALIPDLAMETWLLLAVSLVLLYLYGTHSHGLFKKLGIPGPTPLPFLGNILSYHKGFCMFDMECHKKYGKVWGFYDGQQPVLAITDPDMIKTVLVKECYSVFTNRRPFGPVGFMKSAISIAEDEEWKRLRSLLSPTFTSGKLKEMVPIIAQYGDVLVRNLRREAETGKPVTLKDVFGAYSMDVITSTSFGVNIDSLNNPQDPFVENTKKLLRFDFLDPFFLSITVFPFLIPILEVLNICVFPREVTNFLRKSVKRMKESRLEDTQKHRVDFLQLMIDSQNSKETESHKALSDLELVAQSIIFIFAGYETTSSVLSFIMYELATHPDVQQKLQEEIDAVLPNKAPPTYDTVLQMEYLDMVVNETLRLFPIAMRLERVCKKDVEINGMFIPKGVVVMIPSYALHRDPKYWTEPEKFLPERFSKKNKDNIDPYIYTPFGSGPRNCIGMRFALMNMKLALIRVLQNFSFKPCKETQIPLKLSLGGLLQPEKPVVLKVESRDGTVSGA

For `COc1cc(CC(=O)O)ccc1Oc1ccc2[nH]c(C3CC3)cc2c1NS(=O)(=O)c1ccc(Cl)cc1Cl`, on CYP3A4, the activity at 0.25 h, 15 µM was determined as 41%. The IC50 stood at 8 nM in data set [1], 25 nM in data set [2], 74 nM in data set [3] and 350 nM in data set [4].
Regarding `COc1cc(CC(=O)O)ccc1Oc1ccc2[nH]c(CC(C)C)cc2c1NS(=O)(=O)c1ccc(Cl)cc1Cl`, the activity at 0.25 h, 15 µM on CYP3A4 is 38%. In addition, the IC50 came out at 32 nM in data set [1], 48 nM in data set [2], 62 nM in data set [3] and 110 nM in data set [4].
As for `COc1cc(CC(=O)O)ccc1Oc1ccc2[nH]c(C(C)(C)C)cc2c1NS(=O)(=O)c1ccc(Cl)cc1Cl`, at CYP3A4, the activity at 0.25 h, 15 µM came to 81%. Besides, the figures for the IC50 in data set [1] and in data set [3] were 32 nM and 8400 nM, respectively.
As for `CCCc1cc2c(NS(=O)(=O)c3ccc(Cl)cc3Cl)c(Oc3ccc(CC(=O)O)cc3OC)ccc2[nH]1`, the activity at 0.25 h, 15 µM on CYP3A4 stood at 79%. For the same compound, the IC50 in data set [1] was 57 nM; in data set [2], 110 nM; in data set [3] it was 45 nM; in data set [4], 130 nM.
In the same order, the values of `COc1cc(CC(=O)O)ccc1Oc1ccc2c(cc(C)n2C)c1NS(=O)(=O)c1ccc(Cl)cc1Cl` are 28%, 22 nM, 56 nM, 27 nM and 76 nM.
Consider `COc1cc(CC(=O)O)ccc1Oc1ccc2[nH]c(C)c(Cl)c2c1NS(=O)(=O)c1ccc(Cl)cc1Cl`, for which the activity at 0.25 h, 15 µM on CYP3A4 amounted to 87%. Moreover, the half-inhibitory concentration (IC50) in data set [1] is 220 nM; in data set [3], 1100 nM.
With `COc1cc(CC(=O)O)ccc1Oc1ccc2[nH]c(C#N)cc2c1NS(=O)(=O)c1ccc(Cl)cc1Cl`, the activity at 0.25 h, 15 µM on CYP3A4 was 73%. The IC50 in data set [1] amounted to 27 nM; in data set [2], 130 nM; in data set [3] it was 82 nM; in data set [4], 130 nM.
Turning to `COc1cc(CC(=O)O)ccc1Oc1ccc2c(c1NS(=O)(=O)c1ccc(Cl)cc1Cl)CC(=O)N2`, the activity at 0.25 h, 15 µM on CYP3A4 came out at 103%. Besides, the IC50 in data set [1] stood at 3 nM; in data set [2] it was 31 nM; in data set [3], 17 nM; in data set [4], 1300 nM.
